# Measurements reported in ChEMBL document CHEMBL3352117, “Piperazine and piperidine carboxamides and carbamates as inhibitors of fatty acid amide hydrolase (FAAH) and monoacylglycerol lipase (MAGL)” (Bioorg Med Chem, 2014).
# Key:
# [1] = target: T1, Monoglyceride lipase (Homo sapiens) (UniProt Q99685); assay: Inhibition of human recombinant MAGL expressed in HEK293 cells using 2-AG as substrate assessed as remaining activity at 10 uM
# T1 sequence (whole entry): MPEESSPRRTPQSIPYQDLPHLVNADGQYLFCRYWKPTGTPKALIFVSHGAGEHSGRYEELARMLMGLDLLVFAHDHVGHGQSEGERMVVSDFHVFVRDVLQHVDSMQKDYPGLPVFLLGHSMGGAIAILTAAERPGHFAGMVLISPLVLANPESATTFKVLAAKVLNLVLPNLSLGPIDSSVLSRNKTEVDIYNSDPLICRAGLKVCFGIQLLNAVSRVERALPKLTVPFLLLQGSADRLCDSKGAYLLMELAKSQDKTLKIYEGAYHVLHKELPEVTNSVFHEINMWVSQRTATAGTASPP
# How it was run: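 Lysates of HEK293 cells transiently overexpressing human MAGL, 2.5 ug protein per incubation, with 50 uM 2-AG substrate. Test compound at 10 uM. Remaining activity expressed as % of control, given as range, n = 2.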
# [2] = target: T2, Fatty-acid amide hydrolase 1 (Homo sapiens) (UniProt O00519); assay: Inhibition of human recombinant FAAH expressed in COS7 cells using anandamide as substrate assessed as remaining activity at 10 uM; assay type: cell-based; details: COS-7
# T2 sequence (whole entry): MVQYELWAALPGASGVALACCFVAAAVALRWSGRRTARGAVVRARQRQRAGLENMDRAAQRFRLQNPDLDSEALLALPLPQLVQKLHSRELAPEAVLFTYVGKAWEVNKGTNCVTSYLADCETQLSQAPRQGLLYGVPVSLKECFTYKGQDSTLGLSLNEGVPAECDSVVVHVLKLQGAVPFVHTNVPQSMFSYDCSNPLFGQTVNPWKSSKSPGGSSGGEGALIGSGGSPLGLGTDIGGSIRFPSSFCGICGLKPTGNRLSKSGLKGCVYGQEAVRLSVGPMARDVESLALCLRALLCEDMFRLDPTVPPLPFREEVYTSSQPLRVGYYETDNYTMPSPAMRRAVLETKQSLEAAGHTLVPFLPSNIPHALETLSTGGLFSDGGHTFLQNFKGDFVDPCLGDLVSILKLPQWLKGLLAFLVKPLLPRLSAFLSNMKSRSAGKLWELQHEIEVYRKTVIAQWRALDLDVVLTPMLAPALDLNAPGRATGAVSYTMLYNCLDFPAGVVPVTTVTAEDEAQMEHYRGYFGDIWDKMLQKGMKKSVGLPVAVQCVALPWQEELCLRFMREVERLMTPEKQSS
# How it was run: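 Membranes of COS-7 cells transiently overexpressing human FAAH, 1 ug protein per incubation, with 20 uM anandamide substrate including 10 nM 3H-anandamide tracer. Test compound at 10 uM. Remaining activity expressed as % of control, given as range, n = 2.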
# Monoglyceride lipase = target: T3, Monoglyceride lipase (Homo sapiens, UniProt Q99685); assay: Inhibition of human recombinant MAGL expressed in HEK293 cells using 2-AG as substrate; assay type: cell-based
# T3 sequence (Q99685 whole entry): T1 sequence (whole entry)
# How it was run: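 Lysates of HEK293 cells transiently overexpressing human recombinant MAGL, 2.5 ug protein per incubation. 2-AG substrate at 50 uM.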
# [3] = target: T4, Fatty-acid amide hydrolase 1 (Homo sapiens, UniProt O00519); assay: Inhibition of human recombinant FAAH expressed in COS7 cells using anandamide as substrate; assay type: cell-based, COS-7
# T4 sequence (O00519 whole entry): T2 sequence (whole entry)
# How it was run: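 Membranes of COS-7 cells transiently overexpressing human recombinant FAAH, 1 ug protein per incubation. Anandamide substrate at 20 uM, including 10 nM 3H-anandamide tracer (specific activity 60 […]/mmol).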
# Homo sapiens = species: Homo sapiens; assay: Selectivity ratio of IC50 for human recombinant FAAH to IC50 for human recombinant MAGL
Activity [1] [%],Activity [2] [%],IC50 (Monoglyceride lipase; read-out: IC50) [nM],IC50 ([3]; read-out: IC50) [nM],IC50 ([3]; read-out: pIC50 (converted)) [nM],Ratio IC50 (Homo sapiens),IC50 (Monoglyceride lipase; read-out: pIC50 (converted)) [nM],Structure (SMILES)
102,98,,,,,,O=C(Nc1ccc([N+](=O)[O-])cc1)N1CCN(Cc2cccc(Oc3ccccc3)c2)CC1
,,1910,231,229,,,CCOC(=O)N1CCN(C(=O)n2nnc3cccnc32)CC1
,,5.5,23,22.9,4,,O=C(N1CCN(Cc2cccc(Oc3ccccc3)c2)CC1)n1nnc2cccnc21
,,1.7,971,977,,,O=C(N1CCN(C(c2ccccc2)c2ccccc2)CC1)n1nnc2cccnc21
96,86,,,,,,O=C(Nc1ccc(C(F)(F)F)cc1)N1CCN(C(c2ccccc2)c2ccccc2)CC1
78,56,,,,,,COc1ccc(NC(=O)N2CCN(Cc3cccc(Oc4ccccc4)c3)CC2)cc1
51,,,2300,2290,,,O=C(N1CCN(C(c2ccccc2)c2ccccc2)CC1)n1ccnc1
93,62,,,,,,O=C(N1CCN(C(c2ccccc2)c2ccccc2)CC1)n1cnc(-c2ccccc2)c1
85,89,,,,,,O=C(Oc1ccc([N+](=O)[O-])cc1)N1CCC(=C(c2ccc3c(c2)OCO3)c2ccc3c(c2)OCO3)CC1
,,275,11,11.2,,,O=C(N1CCN(c2ccccc2)CC1)n1nnc2cccnc21
,,132,6,6.03,,,O=C(N1CCN(c2ccccc2)CC1)n1cncn1
92,92,,,,,,O=C(OCc1ccccc1)N1CCC(C(O)(c2ccc3c(c2)OCO3)c2ccc3c(c2)OCO3)CC1
,,0.9,282,282,,,O=C(N1CCN(C(c2ccc(F)cc2)c2ccc(F)cc2)CC1)n1cncn1
,76,74,,,,,O=C(OC(C(F)(F)F)C(F)(F)F)N1CCN(Cc2cccc(Oc3ccccc3)c2)CC1
,,,1620,1620,2320,0.692,O=C(N1CCC(C(O)(c2ccc3c(c2)OCO3)c2ccc3c(c2)OCO3)CC1)n1cncn1
98,,,3020,3020,,,O=C(Nc1ccccc1)N1CCN(Cc2cccc(Oc3ccccc3)c2)CC1
62,88,,,,,,O=C(Nc1ccccc1)N1CCN(C(c2ccccc2)c2ccccc2)CC1
58,84,,,,,,O=C(Nc1ccc([N+](=O)[O-])cc1)N1CCN(C(c2ccccc2)c2ccccc2)CC1
,,2840,15,15.5,,,O=C(N1CCN(Cc2cccc(Oc3ccccc3)c2)CC1)n1ccnc1
89,90,,,,,,O=C(OCC(Cl)(Cl)Cl)N1CCC(C(O)(c2ccc3c(c2)OCO3)c2ccc3c(c2)OCO3)CC1
101,87,,,,,,O=C(Nc1cccnc1)N1CCN(C(c2ccccc2)c2ccccc2)CC1
,,70,708,708,,,O=C(N1CCN(Cc2ccc(Oc3ccccc3)cc2)CC1)n1nnc2ccccc21
,,0.6,2.7,2.69,4.5,,O=C(N1CCN(Cc2cccc(Oc3ccccc3)c2)CC1)n1cncn1
,,1660,141,141,,,CCOC(=O)N1CCN(C(=O)n2cncn2)CC1
94,87,,,,,,O=C(Nc1ccccn1)N1CCN(C(c2ccccc2)c2ccccc2)CC1
,,1.3,452,447,,,O=C(N1CCN(C(c2ccccc2)c2ccccc2)CC1)n1cncn1
,,660,3.4,17.4,,,O=C(N1CCN(Cc2ccc(Oc3ccccc3)cc2)CC1)n1ccnc1
,,7.8,89,89.1,10,,O=C(N1CCN(Cc2cccc(Oc3ccccc3)c2)CC1)n1nnc2ccccc21
86,89,,,,,,COc1ccc(NC(=O)N2CCN(C(c3ccccc3)c3ccccc3)CC2)cc1
92,84,,,,,,CCCCc1ccc(NC(=O)N2CCN(C(c3ccccc3)c3ccccc3)CC2)cc1

Structure (SMILES),Activity [1] [%],Activity [2] [%],IC50 (Monoglyceride lipase; read-out: IC50) [nM],IC50 ([3]; read-out: IC50) [nM],IC50 ([3]; read-out: pIC50 (converted)) [nM],Ratio IC50 (Homo sapiens),IC50 (Monoglyceride lipase; read-out: pIC50 (converted)) [nM]
O=C(N1CCC(C(c2ccc3c(c2)OCO3)c2ccc3c(c2)OCO3)CC1)n1cncn1,,,0.4,4800,4790,> 13000,
O=C(Oc1ccc([N+](=O)[O-])cc1)N1CCN(Cc2ccc(Oc3ccccc3)cc2)CC1,,43,1100,,,,
O=C(Oc1ccc([N+](=O)[O-])cc1)N1CCC(C(c2ccc3c(c2)OCO3)c2ccc3c(c2)OCO3)CC1,,88,42,,,,
O=C(Oc1ccc([N+](=O)[O-])cc1)N1CCN(C(c2ccc(F)cc2)c2ccc(F)cc2)CC1,,85,347,,,,
O=C(Oc1ccc([N+](=O)[O-])cc1)N1CCN(C(c2ccccc2)c2ccccc2)CC1,,86,257,,,,
